The values below come from article PMC8183215 (Journal for Immunotherapy of Cancer, 2021).

Molecules are shown by their SMILES. Residues, ends and D or L forms follow the SMILES beside them.

Usually half-life stands for how long it takes for the measured level to halve. A high value points to slow decline.

The series in a line: In vitro plasma stability. It is filed as in vitro ADME. The note with it: rat, pH 7.4. In outline:
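Test compound prepared as a 1000 ng/mL stock in 0.01 M Tris-HCl (pH 7.4), then mixed in equal volume with rat plasma and incubated at 37 °C. Samples were taken at 0, 2, 5, 10, 30 and 60 min, and methanol was added to precipitate protein. After centrifugation at 12 000 rpm for 15 min and a second spin of the supernatant, UPLC-MS peak areas gave the half-life.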

As to `CC[C@H](C)[C@H](NC(=O)[C@@H](N)[C@@H](C)O)C(=O)N[C@@H](Cc1c[nH]c2ccccc12)C(=O)N[C@@H](CCSC)C(=O)N[C@@H](CC(C)C)C(=O)N[C@@H](CC(C)C)C(=O)N[C@@H](CCSC)C(=O)N[C@@H](CC(C)C)C(=O)N[C@@H](CCC(N)=O)C(=O)O` [peptide 2] (H-TIWMLLMLQ-OH), the half-life at 500 ng/mL is around 5 min.

For `CC(C)C[C@H](NC(=O)[C@H](CCCCN)NC(=O)[C@H](CCCNC(=N)N)NC(=O)[C@@H]1CCCN1C(=O)[C@H](CCC(=O)O)NC(=O)CNC(=O)[C@H](Cc1ccc(O)cc1)NC(=O)[C@H](C)NC(=O)[C@@H](N)CO)C(=O)O` [peptide 1] (H-SAYGEPRKL-OH; N-terminus and C-terminus assumed), the half-life at 500 ng/mL is around 5 min.
